Experimental data published in ChEMBL document CHEMBL4689842, “EUbOPEN Chemogenomics Library wave 1” (2021).

Tested on: U2OS
Experiment: Multiplex assay against U2OS
Assay type: toxicity, cell-based
Details: human
Procedure, shortened: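 Cells were classed with CellPathfinder machine-learning gating, first as Hoechst high-intensity objects or normal cells, then (normal cells) as healthy, pyknosed or fragmented nuclei, and finally (pyknosed cells) as mitotic or apoptotic. Staining of live cells at seeding used Hoechst33342, BioTracker Green Microtubule Cytoskeleton Dye, MitoTracker Red and Annexin V Alexa Fluor 680, with imaging on a CQ1 microscope at 37°C and 5% CO2 after compound addition. Tubulin, mitochondrial-mass and membrane-permeability phenotypes are per cents of healthy-nucleus cells.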

[1] = 12 h, 1 µM, compound concentration 1 uM, replicate 1
[2] = 12 h, 1 µM, compound concentration 1 uM, replicate 2
[3] = 12 h, 10 µM, compound concentration 10 uM, replicate 1
[4] = 12 h, 10 µM, compound concentration 10 uM, replicate 2
[5] = 24 h, 1 µM, compound concentration 1 uM, replicate 1
[6] = 24 h, 1 µM, compound concentration 1 uM, replicate 2
[7] = 24 h, 10 µM, compound concentration 10 uM, replicate 1

COc1ccc(NS(=O)(=O)c2sc3ccc(Cl)cc3c2C)cc1N1CCNCC1.Cl
Population Apoptotic (%) [1]: 57%
Population Fragmented Nuclei (%) [1]: 12%
Population Healthy Nuclei (%) [1]: 74%
Population Hoechst High Intensity Objects (%) [1]: 6%
Population Membrane Permeable-Phenotype (%) [1]: 6%
Population Mitochondria Different-Phenotype (%) [1]: 11%
Population Mitotic Cells (%) [1]: 42%
Population Normal (%) [1]: 93%
Population Pyknosed Nuclei (%) [1]: 12%
Population Tubulin-Different-Phenotype (%) [1]: 10%
Total Cell Count [1]: 172
Population Apoptotic (%) [2]: 28%
Population Fragmented Nuclei (%) [2]: 13%
Population Healthy Nuclei (%) [2]: 69%
Population Hoechst High Intensity Objects (%) [2]: 12%
Population Membrane Permeable-Phenotype (%) [2]: 0%
Population Mitochondria Different-Phenotype (%) [2]: 26%
Population Mitotic Cells (%) [2]: 71%
Population Normal (%) [2]: 87%
Population Pyknosed Nuclei (%) [2]: 16%
Total Cell Count [2]: 69
Population Apoptotic (%) [3]: 43%
Population Fragmented Nuclei (%) [3]: 12%
Population Healthy Nuclei (%) [3]: 57%
Population Hoechst High Intensity Objects (%) [3]: 5%
Population Membrane Permeable-Phenotype (%) [3]: 29%
Population Mitochondria Different-Phenotype (%) [3]: 97%
Population Mitotic Cells (%) [3]: 56%
Population Normal (%) [3]: 94%
Population Pyknosed Nuclei (%) [3]: 30%
Population Tubulin-Different-Phenotype (%) [3]: 97%
Total Cell Count [3]: 162
Population Apoptotic (%) [4]: 61%
Population Fragmented Nuclei (%) [4]: 14%
Population Healthy Nuclei (%) [4]: 56%
Population Hoechst High Intensity Objects (%) [4]: 4%
Population Membrane Permeable-Phenotype (%) [4]: 25%
Population Mitochondria Different-Phenotype (%) [4]: 100%
Population Mitotic Cells (%) [4]: 38%
Population Normal (%) [4]: 95%
Population Pyknosed Nuclei (%) [4]: 29%
Population Tubulin-Different-Phenotype (%) [4]: 94%
Total Cell Count [4]: 49
Population Apoptotic (%) [5]: 52%
Population Healthy Nuclei (%) [5]: 76%
Population Hoechst High Intensity Objects (%) [5]: 5%
Population Membrane Permeable-Phenotype (%) [5]: 3%
Population Mitochondria Different-Phenotype (%) [5]: 10%
Population Mitotic Cells (%) [5]: 48%
Population Normal (%) [5]: 95%
Population Pyknosed Nuclei (%) [5]: 13%
Population Tubulin-Different-Phenotype (%) [5]: 6%
Total Cell Count [5]: 174
Population Apoptotic (%) [6]: 33%
Population Fragmented Nuclei (%) [6]: 10%
Population Healthy Nuclei (%) [6]: 77%
Population Hoechst High Intensity Objects (%) [6]: 3%
Population Membrane Permeable-Phenotype (%) [6]: 5%
Population Mitochondria Different-Phenotype (%) [6]: 13%
Population Mitotic Cells (%) [6]: 66%
Population Normal (%) [6]: 96%
Population Pyknosed Nuclei (%) [6]: 12%
Population Tubulin-Different-Phenotype (%) [6]: 5%
Total Cell Count [6]: 67
Population Apoptotic (%) [7]: 61%
Population Fragmented Nuclei (%) [7]: 17%
